Laboratory results taken from ChEMBL document CHEMBL1138880, “Synthesis of DNA-directed pyrrolidinyl and piperidinyl confined alkylating chloroalkylaminoanthraquinones: potential for development of tumor-selective N-oxides” (J Med Chem, 2006).
Active and inactive are the calls of the source. No cut-off for these calls is given here.

Legend:
[1] = system: A2780; experiment: Inhibition of A2780 cell growth; format: functional, cell-based; conditions: Homo sapiens
[2] = system: A2780; experiment: Inhibition of Doxorubicin-resistant A2780 cell growth; format: functional, cell-based; conditions: Homo sapiens
[3] = system: A2780; experiment: Inhibition of cisplatin-resistant A2780 cell growth; format: functional, cell-based; conditions: Homo sapiens
[4] = system: A2780; experiment: Resistance factor, IC50 for A2780/cp70 cells/ IC50 for A2780 cells; format: functional, Homo sapiens
[5] = system: Nucleic Acid; experiment: Alkylation of DNA at 10 uM after 24 hrs by Taq polymerase stop assay; format: nucleic-acid assay
Outline: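 Linearised pBR322 was treated with drug for 24 h; the screening range was 1 nM-10 µM. Treated DNA was extended with labelled SRM primer and Taq polymerase over 30 cycles (95 °C 1 min, 58 °C 1 min, 74 °C). Products were run on a denaturing gel in TBE at 55 °C with mechlorethamine and untreated DNA, then autoradiographed to map guanine alkylation sites.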

[6] = system: Nucleic Acid; experiment: Ability to interstand cross-link DNA upto 100 uM by agarose gel cross-link assay; format: nucleic-acid assay
Outline: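 Agarose gel interstrand cross-link assay on linearised, 5′-end 32P-labelled pBR322 in TEOA buffer at 37 °C. Drug was tested across concentrations up to 100 µM and times up to 24 h. DNA was strand-separated at 95 °C, then run on 0.8% agarose and autoradiographed.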

[7] = system: A2780; experiment: Resistance factor, IC50 for A2780 AD cells/ IC50 for A2780 cells; format: functional, Homo sapiens
[8] = system: Panel NCI-60 (60 carcinoma cell lines); experiment: Cytotoxicity against NCI60 cell line; format: functional; conditions: Homo sapiens
[9] = system: Nucleic Acid; experiment: Ability to interstand cross-link DNA by agarose gel cross-link assay; format: nucleic-acid assay
Outline: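 Linearised, 5′-end 32P-labelled pBR322 DNA (~100 ng) incubated with drug (0.01-10 µM final) in TEOA buffer at 37 °C for 1 h, then stopped. DNA was precipitated, heat-denatured in strand separation buffer (95 °C, 2 min), run on 0.8% agarose at 40 V overnight and autoradiographed. Cross-linked DNA was quantified by densitometry as the mean of three replicates.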

[10] = system: Nucleic Acid; experiment: Induction of DNA unwinding by agarose gel based supercoiled plasmid pBR322 DNA mobility assay; format: nucleic-acid assay
Outline: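 Circular supercoiled pBR322 (250 ng) with compound in reaction buffer (Tris-HCl pH 7.9, NaCl, KCl, MgCl2, EDTA, BSA, ATP), 30 °C for 15 min; stopped, run on 0.8% agarose in 1× TAE at 100 V for 3 h, EtBr-stained 30 min, visualized under UV.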

SMILES | IC50 [1] [µM] | IC50 [2] [µM] | IC50 [3] [µM] | Ratio IC50 [4] | Activity [5] | Activity [6] | Ratio IC50 [7] | GI50 [8] [µM] | Activity [9] | Activity [10]
O=C1c2c(O)ccc(O)c2C(=O)c2c(NCCN3CCCC(CO)C3)ccc(NCCN3CCCC(CO)C3)c21 (stereo not drawn) | 0.07 | > 1 | 0.07 | 1 | – | – | – | – | – | –
O=C1c2c(O)ccc(O)c2C(=O)c2c(NCCN3CCCC(CCl)C3)ccc(NCCN3CCCC(CCl)C3)c21 (stereo not drawn) | > 1 | > 1 | > 1 | – | inactive | inactive | – | – | – | –
CN(C)CCNc1ccc(NCCN2CCCC2CCl)c2c1C(=O)c1c(O)ccc(O)c1C2=O (stereo not drawn) | 0.029 | 0.292 | 0.079 | 2.7 | – | – | 10.1 | 0.096 | – | –
CN(C)CCNc1ccc(NCCN2CCC(Cl)C2)c2c1C(=O)c1c(O)ccc(O)c1C2=O (stereo not drawn) | 0.068 | 0.342 | 0.096 | 1.4 | – | – | 5 | – | – | –
O=C1c2c(O)ccc(O)c2C(=O)c2c(NCCN3CCCCC3)ccc(NCCN3CCCCC3)c21 | > 1 | > 1 | > 1 | – | – | – | – | – | – | –
CN(C)CCNc1ccc(NCCN2C(CCl)CCCC2CCl)c2c1C(=O)c1c(O)ccc(O)c1C2=O (stereo not drawn) | 0.024 | 0.106 | 0.357 | 14.9 | – | – | 4.4 | – | – | –
O=C1c2ccccc2C(=O)c2c(NCCN3CCCC3CO)cccc21 (stereo not drawn) | > 1 | > 1 | > 1 | – | – | – | – | – | – | –
O=C1c2c(O)ccc(O)c2C(=O)c2c(NCCN3CCCCC3CO)ccc(NCCN3CCCCC3CO)c21 (stereo not drawn) | 0.74 | > 1 | > 0.59 | 0.9 | – | – | – | – | – | –
O=C1c2c(O)ccc(O)c2C(=O)c2c(NCCN3CCCCC3CCl)ccc(NCCN3CCCCC3CCl)c21 (stereo not drawn) | 0.178 | > 1 | > 1 | – | – | – | – | – | Time-dependent effect | –
CN(C)CCNc1ccc(NCCN2CCC(Cl)CC2)c2c1C(=O)c1c(O)ccc(O)c1C2=O | 0.576 | 0.426 | 0.535 | 0.9 | inactive | – | 0.7 | – | – | –
O=C1c2c(O)ccc(O)c2C(=O)c2c(NCC[N+]3([O-])CCCCC3CCl)ccc(NCC[N+]3([O-])CCCCC3CCl)c21 (stereo not drawn) | > 1 | > 1 | > 1 | – | – | – | – | – | – | inactive
CN(C)CCNc1ccc(NCCN2CCCCC2CCl)c2c1C(=O)c1c(O)ccc(O)c1C2=O (stereo not drawn) | 0.04 | 0.091 | 0.069 | 1.7 | – | – | 2.3 | – | – | –
CN(C)CCNc1ccc(NCCN2CCCC(Cl)C2)c2c1C(=O)c1c(O)ccc(O)c1C2=O (stereo not drawn) | 0.009 | 0.075 | 0.063 | 7 | – | – | 8.3 | 0.182 | – | –
O=C1c2ccccc2C(=O)c2c(NCCN3CCCC3CCl)cccc21 (stereo not drawn) | > 1 | > 1 | > 1 | – | – | – | – | – | – | –
COc1cccc2c1C(=O)c1c(O)c3c(c(O)c1C2=O)C[C@@](O)(C(=O)CO)C[C@@H]3O[C@H]1C[C@H](N)[C@H](O)[C@H](C)O1 [DOXORUBICIN] | 0.0075 | 0.061 | 0.003 | 0.4 | – | – | 8.1 | – | – | –
